ChEMBL document CHEMBL1268999, “Triazolyl tryptoline derivatives as β-secretase inhibitors” (Bioorg Med Chem Lett, 2010)

Experiments:
Beta-secretase 1 [1] = molecular target: T1, Beta-secretase 1 (Homo sapiens, UniProt P56817); assay: Inhibition of human BACE1 at 5 uM
Summary of the method: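 Recombinant human BACE1 enzymatic assay with a FRET substrate (fluorescence resonance energy transfer read-out). Candidates were crude Cu(I)-catalysed azide–alkyne products made in microtiter plates with more than 80% conversion by LC–MS. They were diluted in 50 mM sodium acetate (pH 4.5) to 25 mM stocks, based on azide input.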

Cytochrome P450 2D6 = Cytochrome P450 2D6 (Homo sapiens, UniProt P10635); assay: Inhibition of CYP2D6; type: ADME
Chain of Cytochrome P450 2D6 (P10635 whole entry): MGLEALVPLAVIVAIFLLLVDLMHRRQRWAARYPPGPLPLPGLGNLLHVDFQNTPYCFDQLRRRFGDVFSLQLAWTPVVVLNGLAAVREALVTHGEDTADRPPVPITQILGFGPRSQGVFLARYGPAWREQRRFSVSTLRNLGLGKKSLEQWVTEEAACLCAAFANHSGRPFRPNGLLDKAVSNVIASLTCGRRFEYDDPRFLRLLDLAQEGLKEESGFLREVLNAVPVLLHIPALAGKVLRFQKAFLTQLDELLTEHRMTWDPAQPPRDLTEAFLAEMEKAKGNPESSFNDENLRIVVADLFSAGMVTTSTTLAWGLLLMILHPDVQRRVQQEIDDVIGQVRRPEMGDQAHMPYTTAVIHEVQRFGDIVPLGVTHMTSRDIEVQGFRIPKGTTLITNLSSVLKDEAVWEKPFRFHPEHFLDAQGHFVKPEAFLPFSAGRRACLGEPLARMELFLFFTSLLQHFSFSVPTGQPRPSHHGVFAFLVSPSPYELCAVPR
Summary of the method: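 CYP2D6 inhibition reported as a categorical score, where 0 = non-inhibitor.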

[2] = Protein binding in plasma; type: ADME, cell-free; details: read-out: PPB
Summary of the method: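 Plasma protein binding reported as a categorical level: 1 = binding >90%; 2 = binding >95%.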

Hepatocyte = assay: Toxicity in hepatocytes; type: cell-based
Rattus norvegicus = assay: Toxicity in po dosed rat; type: organism-based; details: in vivo
[3] = Solubility of the compound; type: physicochemical
Summary of the method: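 Aqueous solubility reported as a categorical level on a 0–3 scale, where 0 = extremely low and 3 = good.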

Beta-secretase 1 [4] = molecular target: T1, Beta-secretase 1; assay: Inhibition of human recombinant BACE1 by FRET assay
Summary of the method: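 Recombinant human BACE1 assayed by fluorescence resonance energy transfer (FRET) cleavage of a FRET substrate. They were diluted in 50 mM sodium acetate (pH 4.5) to 25 mM stocks, based on azide input. A purified resynthesised compound was also tested.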

Cathepsin D = Cathepsin D (Homo sapiens, UniProt P07339); assay: Inhibition of human recombinant Cathepsin D by FRET assay
Chain of Cathepsin D (P07339 65-162 limits assumed): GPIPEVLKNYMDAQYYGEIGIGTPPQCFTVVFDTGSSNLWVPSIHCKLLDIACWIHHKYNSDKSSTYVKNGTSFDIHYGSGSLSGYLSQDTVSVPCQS
Chain of Cathepsin D (P07339 169-412 limits assumed): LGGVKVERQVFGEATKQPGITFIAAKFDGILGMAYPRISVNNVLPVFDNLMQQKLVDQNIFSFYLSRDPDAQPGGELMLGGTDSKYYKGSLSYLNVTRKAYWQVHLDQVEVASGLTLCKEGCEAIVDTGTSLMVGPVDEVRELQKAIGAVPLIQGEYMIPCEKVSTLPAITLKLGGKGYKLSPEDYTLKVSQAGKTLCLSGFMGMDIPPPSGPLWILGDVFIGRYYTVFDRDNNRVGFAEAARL

T1 sequence (P56817 whole entry): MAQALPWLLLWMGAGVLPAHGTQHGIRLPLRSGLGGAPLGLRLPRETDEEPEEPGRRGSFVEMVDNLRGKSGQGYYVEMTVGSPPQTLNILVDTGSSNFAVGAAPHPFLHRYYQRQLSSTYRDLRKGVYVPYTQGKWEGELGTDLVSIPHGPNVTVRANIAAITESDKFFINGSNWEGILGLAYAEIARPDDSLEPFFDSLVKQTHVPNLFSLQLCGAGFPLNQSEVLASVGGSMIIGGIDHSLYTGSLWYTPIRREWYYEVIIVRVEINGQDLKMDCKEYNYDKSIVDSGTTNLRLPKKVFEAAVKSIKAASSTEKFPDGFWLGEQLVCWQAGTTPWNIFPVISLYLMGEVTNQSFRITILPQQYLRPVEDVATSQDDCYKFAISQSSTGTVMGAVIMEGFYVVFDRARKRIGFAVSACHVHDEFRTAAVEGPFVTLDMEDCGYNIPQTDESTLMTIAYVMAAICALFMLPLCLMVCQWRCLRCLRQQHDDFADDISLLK

| SMILES | inhibition (Beta-secretase 1 [1]) | also measured |
| --- | --- | --- |
| Cc1nnc(SCc2cn(C[C@@H]3Cc4c([nH]c5ccccc45)CN3)nn2)s1 | < 50% | – |
| c1ccc2c3c([nH]c2c1)CNCC3 [TRYPTOLINE] | – | inhibition (INH) (Cytochrome P450 2D6): Not Active; fraction unbound [2]: < 0.1; Activity (Hepatocyte): Non-toxic; LD50 (Rattus norvegicus): 701500 µg/g; solubility [3]: Soluble |
| c1ccc(SCc2cn(C[C@@H]3Cc4c([nH]c5ccccc45)CN3)nn2)cc1 | < 50% | – |
| Fc1cc(F)cc(-c2cn(C[C@@H]3Cc4c([nH]c5ccccc45)CN3)nn2)c1 | < 50% | – |
| Cc1ccc(-c2cn(C[C@@H]3Cc4c([nH]c5ccccc45)CN3)nn2)cc1 | < 50% | – |
| c1ccc(-c2ccc(-c3cn(C[C@@H]4Cc5c([nH]c6ccccc56)CN4)nn3)cc2)cc1 | < 50% | – |
| CC(=O)c1ccc(-c2cn(C[C@@H]3Cc4c([nH]c5ccccc45)CN3)nn2)cc1 | < 50% | – |
| Nc1cccc(-c2cn(C[C@@H]3Cc4c([nH]c5ccccc45)CN3)nn2)c1 | < 50% | – |
| CC(=O)CC(=O)NCc1cn(C[C@@H]2Cc3c([nH]c4ccccc34)CN2)nn1 | < 50% | – |
| CCOC(OCC)c1cn(C[C@@H]2Cc3c([nH]c4ccccc34)CN2)nn1 | < 50% | – |
| CC[C@H]1CN2CCc3c([nH]c4ccccc34)[C@H]2C[C@@H]1C[C@@H]1NCCc2c1[nH]c1ccccc21 | – | inhibition (INH) (Cytochrome P450 2D6): Not Active; fraction unbound [2]: < 0.05; Activity (Hepatocyte): Toxic; LD50 (Rattus norvegicus): 235.5 µg/g; solubility [3]: Insoluble |
| OC1(c2cn(C[C@@H]3Cc4c([nH]c5ccccc45)CN3)nn2)CCCC1 | < 50% | – |
| COc1ccc2cc(-c3cn(C[C@@H]4Cc5c([nH]c6ccccc56)CN4)nn3)ccc2c1 | > 50% | IC50 (Beta-secretase 1 [4]): 1.49 µM; IC50 (Cathepsin D): > 100 µM |
| c1ccc2c3c([nH]c2c1)CN[C@H](Cn1cc(-c2ccsc2)nn1)C3 | < 50% | – |
| OC1(c2cn(C[C@@H]3Cc4c([nH]c5ccccc45)CN3)nn2)c2ccccc2-c2ccccc21 | < 50% | – |
| OC(c1ccccc1)c1cn(C[C@@H]2Cc3c([nH]c4ccccc34)CN2)nn1 (some centres undefined) | < 50% | – |
| c1ccc2c(-c3cn(C[C@@H]4Cc5c([nH]c6ccccc56)CN4)nn3)cccc2c1 | < 50% | – |

Continued, in another order:

| inhibition (Beta-secretase 1 [1]) | SMILES | also measured |
| --- | --- | --- |
| < 50% | c1ccc2c3c([nH]c2c1)CN[C@H](Cn1cc(COC2CCCCO2)nn1)C3 (some centres undefined) | – |
| < 50% | CCCC(O)c1cn(C[C@@H]2Cc3c([nH]c4ccccc34)CN2)nn1 (some centres undefined) | – |
| < 50% | N#CCCc1cn(C[C@@H]2Cc3c([nH]c4ccccc34)CN2)nn1 | – |
| < 50% | c1ccc2c3c([nH]c2c1)CN[C@H](Cn1cc(COC[C@H]2CO2)nn1)C3 | – |
| < 50% | OC/C=C/c1cn(C[C@@H]2Cc3c([nH]c4ccccc34)CN2)nn1 | – |
| < 50% | c1ccc2c3c([nH]c2c1)CN[C@H](Cn1cc(Cn2ccnc2)nn1)C3 | – |
| < 50% | CC(O)c1cn(C[C@@H]2Cc3c([nH]c4ccccc34)CN2)nn1 (some centres undefined) | – |
